Results gathered from unrelated publications.
Lines come from different studies, so protocols differ.
Target: Serine/threonine-protein kinase TAO2 (TAOK2, Homo sapiens, UniProt Q9UL54)
One construct used (Q9UL54 1-1235): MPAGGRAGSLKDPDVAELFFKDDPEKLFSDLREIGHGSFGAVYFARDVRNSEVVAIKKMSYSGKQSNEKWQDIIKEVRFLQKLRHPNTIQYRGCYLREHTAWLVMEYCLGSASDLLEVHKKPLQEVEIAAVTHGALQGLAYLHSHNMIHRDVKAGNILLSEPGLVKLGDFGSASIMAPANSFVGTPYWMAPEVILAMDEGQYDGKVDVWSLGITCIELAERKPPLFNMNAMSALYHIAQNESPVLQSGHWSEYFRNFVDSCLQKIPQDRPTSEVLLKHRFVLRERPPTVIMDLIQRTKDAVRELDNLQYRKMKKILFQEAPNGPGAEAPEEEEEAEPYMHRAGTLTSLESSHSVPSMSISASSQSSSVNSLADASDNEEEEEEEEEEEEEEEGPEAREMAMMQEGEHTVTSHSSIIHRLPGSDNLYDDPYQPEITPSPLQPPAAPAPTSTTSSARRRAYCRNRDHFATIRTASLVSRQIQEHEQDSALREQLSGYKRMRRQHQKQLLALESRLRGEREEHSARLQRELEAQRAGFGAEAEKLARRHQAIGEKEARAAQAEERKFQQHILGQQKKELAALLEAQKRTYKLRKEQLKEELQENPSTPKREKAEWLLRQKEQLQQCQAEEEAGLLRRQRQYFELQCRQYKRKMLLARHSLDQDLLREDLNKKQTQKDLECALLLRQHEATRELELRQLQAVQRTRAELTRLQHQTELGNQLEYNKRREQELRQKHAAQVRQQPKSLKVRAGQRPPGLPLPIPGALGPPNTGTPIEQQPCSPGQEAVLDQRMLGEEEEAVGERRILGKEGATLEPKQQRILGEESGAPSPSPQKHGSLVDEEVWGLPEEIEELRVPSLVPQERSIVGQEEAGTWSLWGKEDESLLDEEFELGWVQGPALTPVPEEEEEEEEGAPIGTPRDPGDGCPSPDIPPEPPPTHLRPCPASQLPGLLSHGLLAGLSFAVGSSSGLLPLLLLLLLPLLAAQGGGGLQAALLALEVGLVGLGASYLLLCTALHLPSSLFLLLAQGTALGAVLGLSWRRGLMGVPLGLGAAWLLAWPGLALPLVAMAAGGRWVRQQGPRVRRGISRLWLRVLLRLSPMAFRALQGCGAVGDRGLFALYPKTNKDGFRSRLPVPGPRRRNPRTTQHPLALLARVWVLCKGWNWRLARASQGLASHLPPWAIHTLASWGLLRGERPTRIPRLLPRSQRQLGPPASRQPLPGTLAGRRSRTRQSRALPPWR

SMILES	test	setting	quantity	result
CCN(CC)c1ccc(C2=NNC(=O)CC2C)cc1[N+](=O)[O-] (stereo not drawn)	enzyme activity, inhibitor	10 µM	remaining activity	95%
COc1cccc(CNC(=O)c2nc3scc(COCc4ccc(C(=O)O)cc4)c3c(=O)[nH]2)c1	cell-free assay, competition with immobilised ligand	1 µM	remaining binding	59.8%
CCCOc1ccc(OC)c(F)c1C(=O)c1ccc(C(=O)N[C@@H]2CNC[C@H]2NC(=O)c2ccc3[nH]ncc3c2)cc1	enzyme activity, inhibitor	10 µM	remaining activity	95%
CC(C)(C)c1nc2c(s1)c1nc(N)ncc1c1ccc(NS(=O)(=O)c3c(F)cccc3F)c(F)c12	enzyme activity, inhibitor, radiometric	1 µM	remaining activity	84%
COc1cccc2c(NCc3ccccc3)nc(-n3c(N)nc4ccccc43)nc12	target engagement in cells, inhibitor, chemoproteomics	20 mM	inhibition	-6.8%
Cc1cc(NC(=O)c2cccc3cc(-c4cccc5[nH]nc(N)c45)ccc23)ccc1F	enzyme activity, inhibitor	0.1 µM	activity vs control	86%
O=[N+]([O-])c1cccc2[nH]c(CNc3nc(N4CCOCC4)nc4c3ncn4-c3ccsc3)nc12	binding, competition with immobilised ligand	10 µM	binding vs control	84%
COc1cc(-c2cc(-c3ccc(N4CCNCC4)cc3)cnc2C)cc(OC)c1OC	enzyme activity, inhibitor	1 µM	inhibition	2%
Cc1cnc(NC2CCOCC2)nc1-n1cnc(C(=O)NC(CN)c2cc(F)cc(Cl)c2)c1 (stereo not drawn)	enzyme activity, inhibitor, radiometric	1 µM	remaining activity	88%
C[C@@H](c1cccc(C#N)c1)n1cc(Cl)cc(C(N)=O)c1=N	cell-free assay, competition with immobilised ligand	1 µM	remaining binding	84%
Nc1ncnc2occ(-c3ccc(NC(=O)Nc4cc(C(F)(F)F)ccc4F)cc3)c12	cell-free assay, inhibitor	20 µM	remaining signal	0%
CNC(=O)c1cc(Oc2ccc(NC(=O)Nc3ccc(Cl)c(C(F)(F)F)c3)cc2)ccn1	enzyme activity, inhibitor	0.3 µM	inhibition	84%
CN(C)c1ncnc(-c2ccc3nc(Nc4cc(CN5CCN(C(=O)CC(F)(F)F)CC5)ccn4)[nH]c3c2)c1Cl	cell-free assay, competition with immobilised ligand	1 µM	remaining binding	80%
Cc1ccc(Nc2nccc(N(C)c3ccc4c(C)n(C)nc4c3)n2)cc1S(N)(=O)=O	enzyme activity, inhibitor	10 µM	inhibition	93%
CCCOc1ccc([C@H]2[C@H](C(=O)O)[C@@H](c3ccc4c(c3)OCO4)CN2CC(=O)Nc2c(CC)cccc2CC)cc1	cell-free assay, competition with immobilised ligand	1 µM	remaining binding	74%
CCN(CC)CCNC(=O)c1c(C)[nH]c(/C=C2\C(=O)Nc3ccc(F)cc32)c1C	enzyme activity, inhibitor	10 µM	inhibition	29%
O=C1CCc2cc(Nc3cc(OC4CCOCC4)c([N+](=O)[O-])cc3Cl)ccc2N1	cell-free assay, competition with immobilised ligand	1 µM	remaining binding	82%
CCCCNc1ncc2c(-c3ccc(F)cc3)nn(C[C@H]3CC[C@H](N)CC3)c2n1	target engagement in cells, inhibitor, chemoproteomics	20 mM	inhibition	24.3%
